≈ marks a conversion by molar mass, not a printed value. Calls of active or inactive are those of the source. The calls are words filed in the database; no cut-off is given here.
Assays:
[1] = tested on: Mycobacterium tuberculosis; assay: Antimycobacterial activity against Mycobacterium tuberculosis H37Rv 331/88 measured after 14 days by micromethod; assay type: functional; conditions: H37Rv 331/88, 336 h
[2] = tested on: Mycobacterium tuberculosis; assay: Antimycobacterial activity against Mycobacterium tuberculosis H37Rv 331/88 measured after 21 days by micromethod; assay type: functional; conditions: H37Rv 331/88, 504 h
Mycobacterium avium [3] = assay: Antimycobacterial activity against Mycobacterium avium 330/88 measured after 14 days by micromethod; assay type: functional; conditions: 330/88, 336 h
Mycobacterium avium [4] = assay: Antimycobacterial activity against Mycobacterium avium 330/88 measured after 21 days by micromethod; assay type: functional; conditions: 330/88, 504 h
Mycobacterium kansasii [5] = assay: Antimycobacterial activity against Mycobacterium kansasii isolate 235/80 after 7 days by micromethod; assay type: functional; conditions: isolate 235/80, 168 h
Mycobacterium kansasii [6] = assay: Antimycobacterial activity against Mycobacterium kansasii isolate 235/80 after 14 days by micromethod; assay type: functional; conditions: isolate 235/80, 336 h
Mycobacterium kansasii [7] = assay: Antimycobacterial activity against Mycobacterium kansasii isolate 235/80 after 21 days by micromethod; assay type: functional; conditions: isolate 235/80, 504 h
Mycobacterium kansasii [8] = assay: Antimycobacterial activity against Mycobacterium kansasii isolate 6509/96 after 7 days by micromethod; assay type: functional; conditions: isolate 6509/96, 168 h
Mycobacterium kansasii [9] = assay: Antimycobacterial activity against Mycobacterium kansasii isolate 6509/96 after 14 days by micromethod; assay type: functional; conditions: isolate 6509/96, 336 h
Mycobacterium kansasii [10] = assay: Antimycobacterial activity against Mycobacterium kansasii isolate 6509/96 after 21 days by micromethod; assay type: functional; conditions: isolate 6509/96, 504 h
[11] = Solubility of the compound in Sula's semisynthetic medium up to 1 mM; assay type: physicochemical
Staphylococcus aureus [12] = assay: Antibacterial activity against Staphylococcus aureus CCM 4516/08 incubated for 24 hrs under dark condition by microdilution broth assay; assay type: functional; conditions: CCM 4516/08, 24 h
Procedure, shortened: (§1)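 Broth microdilution per M07-A07, modified, in Mueller-Hinton broth adjusted to pH 7.4 (±0.2). Inoculum is prepared in sterile water to McFarland 0.5 (1.5 × 10⁸ CFU/mL). Plates are incubated in the dark at 35 °C in humid air. MIC is read after 24 and 48 h as at least 95% growth reduction versus control (IC₉₅).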

Staphylococcus aureus [13] = assay: Antibacterial activity against Staphylococcus aureus CCM 4516/08 incubated for 48 hrs under dark condition by microdilution broth assay; assay type: functional; conditions: CCM 4516/08, 48 h; procedure, shortened: as §1
Staphylococcus aureus [14] = assay: Antibacterial activity against methicillin-resistant Staphylococcus aureus H 5996/08 incubated for 24 hrs under dark condition by microdilution broth assay; assay type: functional; conditions: H 5996/08, 24 h
Procedure, shortened: (§2)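 Microdilution broth method modified per M07-A07, in Mueller-Hinton broth adjusted to pH 7.4 (±0.2). Inoculum made in sterile water to 0.5 McFarland (1.5 × 10⁸ CFU/mL). Plates incubated in the dark at 35 °C in a humid atmosphere, with reads at 24 and 48 h. MIC taken as at least 95% growth reduction (IC₉₅) versus control.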

Staphylococcus aureus [15] = assay: Antibacterial activity against methicillin-resistant Staphylococcus aureus H 5996/08 incubated for 48 hrs under dark condition by microdilution broth assay; assay type: functional; conditions: H 5996/08, 48 h; procedure, shortened: as §2
[16] = tested on: Staphylococcus epidermidis; assay: Antibacterial activity against Staphylococcus epidermidis H 6966/08 incubated for 24 hrs under dark condition by microdilution broth assay; assay type: functional; conditions: H 6966/08, 24 h; procedure, shortened: as §1
[17] = tested on: Staphylococcus epidermidis; assay: Antibacterial activity against Staphylococcus epidermidis H 6966/08 incubated for 48 hrs under dark condition by microdilution broth assay; assay type: functional; conditions: H 6966/08, 48 h; procedure, shortened: as §1
Escherichia coli [18] = assay: Antibacterial activity against Escherichia coli CCM 4517 incubated for 24 hrs under dark condition by microdilution broth assay; assay type: functional; conditions: CCM 4517, 24 h; procedure, shortened: as §1
Escherichia coli [19] = assay: Antibacterial activity against Escherichia coli CCM 4517 incubated for 48 hrs under dark condition by microdilution broth assay; assay type: functional; conditions: CCM 4517, 48 h; procedure, shortened: as §1
Klebsiella pneumoniae [20] = assay: Antibacterial activity against Klebsiella pneumoniae D 11750/08 up to 500 uM incubated for 24 to 48 hrs under dark condition by microdilution broth assay; assay type: functional; procedure, shortened: as §1
Klebsiella pneumoniae [21] = assay: Antibacterial activity against ESBL positive Klebsiella pneumoniae J 14368/08 up to 500 uM incubated for 24 to 48 hrs under dark condition by microdilution broth assay; assay type: functional; procedure, shortened: as §1
Pseudomonas aeruginosa = assay: Antibacterial activity against Pseudomonas aeruginosa CCM 1961 up to 500 uM incubated for 24 to 48 hrs under dark condition by microdilution broth assay; assay type: functional; procedure, shortened: as §1
Candida albicans [22] = assay: Antifungal activity against Candida albicans ATCC 44859 after 24 hrs by microdilution broth assay; assay type: functional; conditions: ATCC 44859, 24 h
Procedure, shortened: (§3)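 Broth microdilution per CLSI M27-A3 and M38-A2 in RPMI 1640 with glutamine, buffered to pH 7.0 with MOPS. Compounds are diluted in DMSO. Final inoculum is 5 × 10³ CFU/mL for yeasts and 0.5–5 × 10⁴ CFU/mL for moulds. Plates are incubated in the dark at 35 °C in humid air and read visually and/or at 540 nm after 24 and 48 h. MIC is ≥80% growth reduction (IC₈₀) for yeasts and ≥50% (IC₅₀) for filamentous fungi.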

Candida albicans [23] = assay: Antifungal activity against Candida albicans ATCC 44859 after 48 hrs by microdilution broth assay; assay type: functional; conditions: ATCC 44859, 48 h; procedure, shortened: as §3
Candida tropicalis [24] = assay: Antifungal activity against Candida tropicalis 156 after 24 hrs by microdilution broth assay; assay type: functional; conditions: Candida tropicalis, 156, 24 h; procedure, shortened: as §3
Candida tropicalis [25] = assay: Antifungal activity against Candida tropicalis 156 after 48 hrs by microdilution broth assay; assay type: functional; conditions: Candida tropicalis, 156, 48 h; procedure, shortened: as §3
Nakaseomyces glabratus [26] = assay: Antifungal activity against Candida glabrata 20/I after 24 hrs by microdilution broth assay; assay type: functional; procedure, shortened: as §3
Nakaseomyces glabratus [27] = assay: Antifungal activity against Candida glabrata 20/I after 48 hrs by microdilution broth assay; assay type: functional; procedure, shortened: as §3
Trichosporon asahii [28] = assay: Antifungal activity against Trichosporon asahii 1188 after 24 hrs by microdilution broth assay; assay type: functional; conditions: Trichosporon asahii, 1188, 24 h; procedure, shortened: as §3
Trichosporon asahii [29] = assay: Antifungal activity against Trichosporon asahii 1188 after 48 hrs by microdilution broth assay; assay type: functional; conditions: Trichosporon asahii, 1188, 48 h; procedure, shortened: as §3
Aspergillus fumigatus [30] = assay: Antifungal activity against Aspergillus fumigatus 231 after 24 hrs by microdilution broth assay; assay type: functional; conditions: Aspergillus fumigatus, 231, 24 h; procedure, shortened: as §3
Aspergillus fumigatus [31] = assay: Antifungal activity against Aspergillus fumigatus 231 after 48 hrs by microdilution broth assay; assay type: functional; conditions: Aspergillus fumigatus, 231, 48 h; procedure, shortened: as §3
[32] = tested on: Trichophyton mentagrophytes; assay: Antifungal activity against Trichophyton mentagrophytes 445 after 72 hrs by microdilution broth assay; assay type: functional; conditions: Trichophyton mentagrophytes, 445, 72 h
Procedure, shortened: (§4)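 Broth microdilution per CLSI M38-A2 in RPMI 1640 with glutamine, buffered to pH 7.0 with MOPS, with DMSO as diluent. Final inoculum is 0.5–5 × 10⁴ CFU/mL. Plates are incubated in the dark at 35 °C in humid air and read visually and/or at 540 nm after 72 and 120 h. MIC is at least 50% growth reduction versus control.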

[33] = tested on: Trichophyton mentagrophytes; assay: Antifungal activity against Trichophyton mentagrophytes 445 after 120 hrs by microdilution broth assay; assay type: functional; conditions: Trichophyton mentagrophytes, 445, 120 h; procedure, shortened: as §4
Pichia kudriavzevii = assay: Antifungal activity against Candida krusei E28 after 24 to 48 hrs hrs by microdilution broth assay; assay type: functional; procedure, shortened: as §3
Lichtheimia corymbifera = assay: Antifungal activity against Absidia corymbifera 272 after 24 to 48 hrs hrs by microdilution broth assay; assay type: functional; procedure, shortened: as §3
Enterococcus [34] = assay: Antibacterial activity against Enterococcus sp. J 14365/08 incubated for 24 hrs under dark condition by microdilution broth assay; conditions: J 14365/08, 24 h
Enterococcus [35] = assay: Antibacterial activity against Enterococcus sp. J 14365/08 incubated for 48 hrs under dark condition by microdilution broth assay; conditions: J 14365/08, 48 h

Structure (SMILES) | MIC [1] [µM] | MIC [2] [µM] | MIC (Mycobacterium avium [3]) [µM] | MIC (Mycobacterium avium [4]) [µM] | MIC (Mycobacterium kansasii [5]) [µM] | MIC (Mycobacterium kansasii [6]) [µM] | MIC (Mycobacterium kansasii [7]) [µM] | MIC (Mycobacterium kansasii [8]) [µM] | MIC (Mycobacterium kansasii [9]) [µM] | MIC (Mycobacterium kansasii [10]) [µM] | solubility [11] | Activity (Klebsiella pneumoniae [20]) | Activity (Klebsiella pneumoniae [21]) | Activity (Pseudomonas aeruginosa) | MIC80 (Candida albicans [22]) [µM] | MIC80 (Candida albicans [23]) [µM] | MIC80 (Candida tropicalis [24]) [µM] | MIC80 (Candida tropicalis [25]) [µM] | MIC80 (Nakaseomyces glabratus [26]) [µM] | MIC80 (Nakaseomyces glabratus [27]) [µM] | further results
O=C(CN1C(=O)CSC1=S)Nc1ccccc1 | 1000 (≈ 266 µg/mL) | 1000 (≈ 266 µg/mL) | 1000 (≈ 266 µg/mL) | > 1000 | 1000 (≈ 266 µg/mL) | 1000 (≈ 266 µg/mL) | 1000 (≈ 266 µg/mL) | 1000 (≈ 266 µg/mL) | 1000 (≈ 266 µg/mL) | 1000 (≈ 266 µg/mL) | Soluble | inactive | inactive | inactive | > 500 | > 500 | 500 (≈ 133 µg/mL) | 500 (≈ 133 µg/mL) | > 500 | > 500 | MIC95 (Staphylococcus aureus [12]): 500 µM (≈ 133 µg/mL); MIC95 (Staphylococcus aureus [13]): 500 µM (≈ 133 µg/mL); MIC95 (Staphylococcus aureus [14]): > 500 µM; MIC95 (Staphylococcus aureus [15]): > 500 µM; MIC95 [16]: 500 µM (≈ 133 µg/mL); MIC95 [17]: 500 µM (≈ 133 µg/mL); MIC95 (Escherichia coli [18]): > 500 µM; MIC95 (Escherichia coli [19]): > 500 µM; MIC80 (Trichosporon asahii [28]): > 500 µM; MIC80 (Trichosporon asahii [29]): > 500 µM; MIC50 (Aspergillus fumigatus [30]): > 500 µM; MIC50 (Aspergillus fumigatus [31]): > 500 µM; MIC50 [32]: > 500 µM; MIC50 [33]: > 500 µM; Activity (Pichia kudriavzevii): inactive; Activity (Lichtheimia corymbifera): inactive; MIC95 (Enterococcus [34]): 500 µM (≈ 133 µg/mL); MIC95 (Enterococcus [35]): 500 µM (≈ 133 µg/mL)
O=C(CN1C(=O)CSC1=S)Oc1ccc(Cl)cc1 | 250 (≈ 75.4 µg/mL) | 500 (≈ 151 µg/mL) | 1000 (≈ 302 µg/mL) | 1000 (≈ 302 µg/mL) | 250 (≈ 75.4 µg/mL) | 500 (≈ 151 µg/mL) | 1000 (≈ 302 µg/mL) | 250 (≈ 75.4 µg/mL) | 500 (≈ 151 µg/mL) | 500 (≈ 151 µg/mL) | Soluble | inactive | inactive | inactive | > 500 | > 500 | > 500 | > 500 | > 500 | > 500 | MIC80 (Trichosporon asahii [28]): > 500 µM; MIC80 (Trichosporon asahii [29]): > 500 µM; MIC50 (Aspergillus fumigatus [30]): > 500 µM; MIC50 (Aspergillus fumigatus [31]): > 500 µM; MIC50 [32]: 500 µM (≈ 151 µg/mL); MIC50 [33]: 500 µM (≈ 151 µg/mL); Activity (Pichia kudriavzevii): inactive; Activity (Lichtheimia corymbifera): inactive
CC(=O)Oc1ccccc1/C=C1\SC(=S)N(CC(=O)O)C1=O | 32 (≈ 10.8 µg/mL) | 32 (≈ 10.8 µg/mL) | 62.5 (≈ 21.1 µg/mL) | 62.5 (≈ 21.1 µg/mL) | 62.5 (≈ 21.1 µg/mL) | 62.5 (≈ 21.1 µg/mL) | 62.5 (≈ 21.1 µg/mL) | 62.5 (≈ 21.1 µg/mL) | 62.5 (≈ 21.1 µg/mL) | 62.5 (≈ 21.1 µg/mL) | Soluble | inactive | inactive | inactive | > 500 | > 500 | > 500 | > 500 | > 500 | > 500 | MIC95 (Staphylococcus aureus [12]): 62.5 µM (≈ 21.1 µg/mL); MIC95 (Staphylococcus aureus [13]): 62.5 µM (≈ 21.1 µg/mL); MIC95 (Staphylococcus aureus [14]): 62.5 µM (≈ 21.1 µg/mL); MIC95 (Staphylococcus aureus [15]): 62.5 µM (≈ 21.1 µg/mL); MIC95 [16]: 31.2 µM (≈ 10.5 µg/mL); MIC95 [17]: 31.2 µM (≈ 10.5 µg/mL); MIC95 (Escherichia coli [18]): > 500 µM; MIC95 (Escherichia coli [19]): > 500 µM; MIC80 (Trichosporon asahii [28]): > 500 µM; MIC80 (Trichosporon asahii [29]): > 500 µM; MIC50 (Aspergillus fumigatus [30]): > 500 µM; MIC50 (Aspergillus fumigatus [31]): > 500 µM; MIC50 [32]: 250 µM (≈ 84.3 µg/mL); MIC50 [33]: 500 µM (≈ 169 µg/mL); Activity (Pichia kudriavzevii): inactive; Activity (Lichtheimia corymbifera): inactive; MIC95 (Enterococcus [34]): 62.5 µM (≈ 21.1 µg/mL); MIC95 (Enterococcus [35]): 125 µM (≈ 42.2 µg/mL)
